According to ChEMBL document CHEMBL1145153, “Discovery of potent anilide inhibitors against the severe acute respiratory syndrome 3CL protease” (J Med Chem, 2005):
*1 amine or outer side, *2 acyl side, *3 side chain or, on linkers, in order; H or OH if unused. Where a SMILES comes first, the peptide text is derived from it. [ ]: non-standard residue; d: D form. The star is where a group is joined. ξ: configuration not given here. NH(2-Cl-4-NO2-phenyl) = O=[N+]([O-])c1ccc(N*)c(Cl)c1; Phe(4-F) = N[C@@H](Cc1ccc(F)cc1)C(=O)O; Thr(3ξ) = CC(O)[C@H](N)C(=O)O; Morpholide = C1CN(*)CCO1; Cbz = O=C(OCc1ccccc1)*; CO = O=C([*:1])[*:2]; Piv = CC(C)(C)C(=O)*; Propionyl = CCC(=O)*; Bz = O=C(c1ccccc1)*; X1 = CC1CCN(*)O1

Assay: Concentration required to inhibit SARS-CoV 3CL protease catalyzed cleavage of fluorogenic peptide Dabcyl-KTSAVLQSGFRKME-Edans by 50%
Method in brief: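 Purified enzyme (stock held in 12 mM Tris-HCl pH 7.5, 120 mM NaCl, 0.1 mM EDTA, 1 mM DTT, 7.5 mM β-ME) at 50 nM with 6 μM substrate in 20 mM Bis-Tris pH 7.0. Cleavage followed as fluorescence increase, excitation 355 nm, emission 538 nm. IC50 taken from initial velocities plotted against inhibitor concentration.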

Point of comparison: `CCC(=O)N[C@H](C(=O)C[C@@H](CC(C)C)C(=O)N[C@@H](Cc1ccccc1)C(=O)Nc1ccc([N+](=O)[O-])cc1Cl)C(C)C`, IC50 27 µM. Against it:
- CC1CCN(C(=O)N[C@H](C(=O)N[C@@H](Cc2ccccc2)C(=O)N[C@@H](Cc2ccccc2)C(=O)Nc2ccc([N+](=O)[O-])cc2Cl)C(C)C)O1 (stereo not given in full) — 3.9-fold lower, 7 µM
- CN(C)c1ccc(C(=O)N[C@@H](Cc2ccccc2)C(=O)Nc2ccccc2Cl)cc1 — not separable, > 10 µM
- O=C(CCC(=O)N[C@@H](Cc1ccccc1)C(=O)Nc1ccc([N+](=O)[O-])cc1Cl)NC(Cc1ccccc1)C(=O)Nc1ccc([N+](=O)[O-])cc1Cl (stereo not given in full) — higher, > 50 µM
- O=C(C[C@H](O)C(=O)N[C@@H](Cc1ccccc1)C(=O)Nc1ccc([N+](=O)[O-])cc1Cl)NC(Cc1ccccc1)C(=O)Nc1ccc([N+](=O)[O-])cc1Cl (stereo not given in full) — 6.8-fold lower, 4 µM
- CCCC(=O)N[C@H](C(=O)N[C@@H](CC(C)C)C(=O)N[C@@H](Cc1ccccc1)C(=O)Nc1ccc([N+](=O)[O-])cc1Cl)C(C)C — 3.9-fold lower, 7 µM
- CC(C)C[C@H](NC(=O)[C@@H](NC(=O)c1ccccc1)C(C)C)C(=O)N[C@@H](Cc1ccccc1)C(=O)Nc1ccc([N+](=O)[O-])cc1Cl — 6.8-fold lower, 4 µM
- CCCCCCCCCCCCCCC(Br)C(=O)N[C@@H](Cc1ccccc1)C(=O)Nc1ccc([N+](=O)[O-])cc1Cl (stereo not given in full) — 9-fold lower, 3 µM
- CC(C)[C@H](NC(=O)c1cccs1)C(=O)C[C@@H](Cc1ccccc1)C(=O)N[C@@H](Cc1ccccc1)C(=O)Nc1ccc([N+](=O)[O-])cc1Cl — 1.7-fold lower, 16 µM
- Nc1ccc(C(=O)N[C@@H](Cc2ccccc2)C(=O)Nc2ccc([N+](=O)[O-])cc2Cl)cc1N — 14-fold lower, 2 µM
- CC(C)C[C@H](NC(=O)[C@@H](NC(=O)N1CCOCC1)C(C)C)C(=O)N[C@@H](Cc1ccccc1)C(=O)Nc1ccc([N+](=O)[O-])cc1Cl — within 1.5-fold, 19 µM
- CC(C)C[C@H](NC(=O)[C@@H](NC(=O)c1cccs1)C(C)C)C(=O)N[C@@H](Cc1ccccc1)C(=O)Nc1ccc([N+](=O)[O-])cc1Cl — 5.4-fold lower, 5 µM
- CC(C)C[C@H](CC(=O)[C@@H](NC(=O)N1CCOCC1)C(C)C)C(=O)N[C@@H](Cc1ccccc1)C(=O)Nc1ccc([N+](=O)[O-])cc1Cl — within 1.5-fold, 29 µM
- CN(C)c1ccc(C(=O)N[C@@H](Cc2ccccc2)C(=O)Nc2ccccc2)cc1 — not separable, > 10 µM
- O=C(N[C@@H](Cc1ccccc1)C(=O)Nc1ccc([N+](=O)[O-])cc1Cl)c1ccccc1 — not separable, > 10 µM
- CC(C)(C)OC(=O)N[C@@H](Cc1ccccc1)C(=O)Nc1ccc([N+](=O)[O-])cc1Cl — higher, > 50 µM
- O=C(Nc1ccc([N+](=O)[O-])cc1Cl)C(Cc1ccccc1)NC(=O)[C@H](O)[C@@H](O)C(=O)N[C@@H](Cc1ccccc1)C(=O)Nc1ccc([N+](=O)[O-])cc1Cl (stereo not given in full) — 5.4-fold lower, 5 µM
- CN(C)c1ccc(C(=O)N[C@@H](Cc2ccccc2)C(=O)Nc2ccc([N+](=O)[O-])cc2)cc1 — not separable, > 10 µM
- O=C(N[C@@H](Cc1ccccc1)C(=O)Nc1ccc([N+](=O)[O-])cc1)c1ccccc1 — not separable, > 10 µM
- CC(C)C[C@H](CC(=O)[C@@H](NC(=O)c1ccccc1)C(C)C)C(=O)N[C@@H](Cc1ccccc1)C(=O)Nc1ccc([N+](=O)[O-])cc1Cl — within 1.5-fold, 21 µM
- CC(C)C[C@H](CC(=O)[C@@H](NC(=O)OC(C)(C)C)C(C)C)C(=O)N[C@@H](Cc1ccccc1)C(=O)Nc1ccc([N+](=O)[O-])cc1Cl — within 1.5-fold, 19 µM
- CC(C)C[C@H](CC(=O)[C@@H](NC(=O)c1cccs1)C(C)C)C(=O)N[C@@H](Cc1ccccc1)C(=O)Nc1ccc([N+](=O)[O-])cc1Cl — within 1.5-fold, 22 µM
- CC(O)[C@H](NC(=O)[C@H](O)[C@@H](O)C(=O)N[C@H](C(=O)N[C@H](Cc1ccccc1)C(=O)Nc1ccc([N+](=O)[O-])cc1Cl)C(C)O)C(=O)N[C@@H](Cc1ccccc1)C(=O)Nc1ccc([N+](=O)[O-])cc1Cl (stereo not given in full) — 14-fold lower, 2 µM
- CC(O)[C@H](NC(=O)C[C@@H](O)C(=O)N[C@H](C(=O)N[C@@H](Cc1ccccc1)C(=O)Nc1ccc([N+](=O)[O-])cc1Cl)C(C)O)C(=O)NC(Cc1ccccc1)C(=O)Nc1ccc([N+](=O)[O-])cc1Cl (stereo not given in full) — 14-fold lower, 2 µM
- CN(C)c1ccc(C(=O)N[C@@H](Cc2ccccc2)C(=O)Nc2ccc([N+](=O)[O-])cc2Cl)cc1 — 450-fold lower, 0.06 µM
- CC(O)[C@H](NC(=O)CCC(=O)N[C@H](C(=O)N[C@@H](Cc1ccccc1)C(=O)Nc1ccc([N+](=O)[O-])cc1Cl)C(C)O)C(=O)NC(Cc1ccccc1)C(=O)Nc1ccc([N+](=O)[O-])cc1Cl (stereo not given in full) — 14-fold lower, 2 µM
- CC(C)[C@H](NC(=O)c1cccs1)C(=O)N[C@@H](Cc1ccccc1)C(=O)N[C@@H](Cc1ccccc1)C(=O)Nc1ccc([N+](=O)[O-])cc1Cl — 5.4-fold lower, 5 µM
- CC(C)C[C@H](NC(=O)[C@@H](NC(=O)OC(C)(C)C)C(C)C)C(=O)N[C@@H](Cc1ccccc1)C(=O)Nc1ccc([N+](=O)[O-])cc1Cl — not separable, > 10 µM
- O=C(N[C@@H](Cc1ccccc1)C(=O)Nc1ccc([N+](=O)[O-])cc1Cl)c1ccc([N+](=O)[O-])cc1 — not separable, > 10 µM
- O=C(/C=C/c1c[nH]c2ccccc12)N[C@@H](Cc1ccccc1)C(=O)Nc1ccc([N+](=O)[O-])cc1Cl — 9-fold lower, 3 µM
- CC(C)[C@H](NC(=O)c1ccccc1)C(=O)N[C@@H](Cc1ccc(F)cc1)C(=O)N[C@H](C(=O)N[C@@H](Cc1ccccc1)C(=O)Nc1ccc([N+](=O)[O-])cc1Cl)C(C)O (stereo not given in full) (Bz-V[Phe(4-F)][Thr(3ξ)]F-{NH(2-Cl-4-NO2-phenyl)}) — 14-fold lower, 2 µM
- CC(C)[C@H](NC(=O)OCc1ccccc1)C(=O)N[C@@H](Cc1ccccc1)C(=O)N[C@H](C(=O)N[C@@H](Cc1ccccc1)C(=O)Nc1ccc([N+](=O)[O-])cc1Cl)C(C)O (stereo not given in full) (Cbz-VF[Thr(3ξ)]F-{NH(2-Cl-4-NO2-phenyl)}) — 4.5-fold lower, 6 µM
- CC(C)[C@H](NC(=O)C(C)(C)C)C(=O)N[C@@H](Cc1ccccc1)C(=O)N[C@H](C(=O)N[C@@H](Cc1ccccc1)C(=O)Nc1ccc([N+](=O)[O-])cc1Cl)C(C)O (stereo not given in full) (Piv-VF[Thr(3ξ)]F-{NH(2-Cl-4-NO2-phenyl)}) — 14-fold lower, 2 µM
- CCC(=O)N[C@H](C(=O)N[C@@H](CC(C)C)C(=O)N[C@H](C(=O)N[C@@H](Cc1ccccc1)C(=O)Nc1ccc([N+](=O)[O-])cc1Cl)C(C)O)C(C)C (stereo not given in full) (Propionyl-VL[Thr(3ξ)]F-{NH(2-Cl-4-NO2-phenyl)}) — 3.9-fold lower, 7 µM
- CCC(=O)N[C@H](C(=O)N[C@@H](Cc1ccc(F)cc1)C(=O)N[C@H](C(=O)N[C@@H](Cc1ccccc1)C(=O)Nc1ccc([N+](=O)[O-])cc1Cl)C(C)O)C(C)C (stereo not given in full) (Propionyl-V[Phe(4-F)][Thr(3ξ)]F-{NH(2-Cl-4-NO2-phenyl)}) — 5.4-fold lower, 5 µM
- CC(C)C[C@H](NC(=O)[C@@H](NC(=O)N1CCOCC1)C(C)C)C(=O)N[C@H](C(=O)N[C@@H](Cc1ccccc1)C(=O)Nc1ccc([N+](=O)[O-])cc1Cl)C(C)O (stereo not given in full) ({Morpholide-CO}-VL[Thr(3ξ)]F-{NH(2-Cl-4-NO2-phenyl)}) — 1.7-fold lower, 16 µM
- CC1CCN(C(=O)N[C@H](C(=O)N[C@@H](Cc2ccccc2)C(=O)N[C@H](C(=O)N[C@@H](Cc2ccccc2)C(=O)Nc2ccc([N+](=O)[O-])cc2Cl)C(C)O)C(C)C)O1 (stereo not given in full) ({X1-CO}-VF[Thr(3ξ)]F-{NH(2-Cl-4-NO2-phenyl)}) — 5.4-fold lower, 5 µM
- O=C(Nc1ccc([N+](=O)[O-])cc1Cl)c1cc(Cl)ccc1O [NICLOSAMIDE] — not separable, > 10 µM

Assay: Inhibitory constant against SARS-CoV 3CL protease catalyzed cleavage of fluorogenic peptide Dabcyl-KTSAVLQSGFRKME-Edans
Method in brief: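 Fluorometric cleavage assay in 20 mM Bis-Tris pH 7.0, excitation 355 nm, emission 538 nm. Enzyme stock held in 12 mM Tris-HCl pH 7.5 with NaCl, EDTA, DTT and β-ME. Initial rates measured at two fixed inhibitor concentrations across various substrate concentrations. Ki derived using double-reciprocal plots of rate versus substrate concentration.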

Point of comparison: `CC(C)[C@H](NC(=O)c1cccs1)C(=O)N[C@@H](Cc1ccccc1)C(=O)N[C@@H](Cc1ccccc1)C(=O)Nc1ccc([N+](=O)[O-])cc1Cl`, Ki 4.3 µM. Against it:
- CC1CCN(C(=O)N[C@H](C(=O)N[C@@H](Cc2ccccc2)C(=O)N[C@@H](Cc2ccccc2)C(=O)Nc2ccc([N+](=O)[O-])cc2Cl)C(C)C)O1 (stereo not given in full) — within 1.5-fold, 2.9 µM
- O=C(C[C@H](O)C(=O)N[C@@H](Cc1ccccc1)C(=O)Nc1ccc([N+](=O)[O-])cc1Cl)NC(Cc1ccccc1)C(=O)Nc1ccc([N+](=O)[O-])cc1Cl (stereo not given in full) — within 1.5-fold, 3.1 µM
- CC(C)C[C@H](NC(=O)[C@@H](NC(=O)c1cccs1)C(C)C)C(=O)N[C@@H](Cc1ccccc1)C(=O)Nc1ccc([N+](=O)[O-])cc1Cl — 1.9-fold lower, 2.29 µM
- CN(C)c1ccc(C(=O)N[C@@H](Cc2ccccc2)C(=O)Nc2ccc([N+](=O)[O-])cc2Cl)cc1 — 140-fold lower, 0.03 µM
- CC(C)[C@H](NC(=O)OCc1ccccc1)C(=O)N[C@@H](Cc1ccccc1)C(=O)N[C@H](C(=O)N[C@@H](Cc1ccccc1)C(=O)Nc1ccc([N+](=O)[O-])cc1Cl)C(C)O (stereo not given in full) (Cbz-VF[Thr(3ξ)]F-{NH(2-Cl-4-NO2-phenyl)}) — 2.8-fold lower, 1.51 µM
- CC1CCN(C(=O)N[C@H](C(=O)N[C@@H](Cc2ccccc2)C(=O)N[C@H](C(=O)N[C@@H](Cc2ccccc2)C(=O)Nc2ccc([N+](=O)[O-])cc2Cl)C(C)O)C(C)C)O1 (stereo not given in full) ({X1-CO}-VF[Thr(3ξ)]F-{NH(2-Cl-4-NO2-phenyl)}) — 2.7-fold lower, 1.61 µM
